Screening data (PubChem BioAssay)
Most compounds without a hit are left out; they make up all but 5.8% or so of the library.
GASC1 inh – blocks human GASC-1 (KDM4C) demethylase activity; inhibition, % at 12.5 µM; 96,000 tested, 0.15% active; GST-KDM4C 2-372, H3K9me3 peptide, LANCE TR-FRET; AID 720574; Q9H3R0;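 active means mean replicate inhibition above about 25%, with at least 55% of replicates also reaching it, limit read from the data, passing the limit was not always enough; inconclusive means only one of those two conditions met; inactive means neither condition met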
Target sequence (Q9H3R0 2-372 limits assumed): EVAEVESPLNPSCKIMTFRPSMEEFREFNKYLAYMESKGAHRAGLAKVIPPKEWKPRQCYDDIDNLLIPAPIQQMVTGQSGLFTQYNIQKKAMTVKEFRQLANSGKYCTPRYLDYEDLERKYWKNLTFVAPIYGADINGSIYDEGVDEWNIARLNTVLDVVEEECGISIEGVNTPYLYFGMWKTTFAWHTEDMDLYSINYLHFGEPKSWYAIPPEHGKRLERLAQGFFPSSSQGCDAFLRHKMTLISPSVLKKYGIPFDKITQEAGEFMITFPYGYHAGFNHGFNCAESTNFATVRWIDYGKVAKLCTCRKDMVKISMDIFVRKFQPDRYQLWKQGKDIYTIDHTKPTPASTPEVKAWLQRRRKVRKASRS
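System: N-terminal GST-fused human GASC-1 (KDM4C) fragment, residues 2-372; amount: enzyme final amount 10 nM; incubation: reaction 30 min RT, detection step 1 h RT; medium: HEPES buffer, pH 7.5, plus ascorbate; technique: LANCE TR-FRET, Eu antibody, ULight-streptavidin, EDTA, ex 340 nm, em 618/671 nm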
T cruzi growth-1 – T. cruzi proliferation inhibition; AID 624255; inhibition, % at 8.34 µM; 77,000 tested, 5.9% active; T. cruzi beta-gal in NIH3T3, GalScreen luminescence, 90 h;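 active means mean inhibition above about 93%, with at least 55% of replicates each passing it, limit read from the data, passing the limit was not always enough; inconclusive means only one of those two conditions holds; inactive means neither condition holds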
IDH1 mut inh – IDH1 R132H (human) inhibition; 70,000 tested, 0.18% active; inhibition, % at 10 µM; IDH1 R132H reductase, diaphorase/resazurin fluorescence, 60 min; in the data active means inhibition above about 34%; inconclusive means no clear call, values can overlap the other calls; inactive means below about 11%
Target sequence (O75874 whole entry R132H): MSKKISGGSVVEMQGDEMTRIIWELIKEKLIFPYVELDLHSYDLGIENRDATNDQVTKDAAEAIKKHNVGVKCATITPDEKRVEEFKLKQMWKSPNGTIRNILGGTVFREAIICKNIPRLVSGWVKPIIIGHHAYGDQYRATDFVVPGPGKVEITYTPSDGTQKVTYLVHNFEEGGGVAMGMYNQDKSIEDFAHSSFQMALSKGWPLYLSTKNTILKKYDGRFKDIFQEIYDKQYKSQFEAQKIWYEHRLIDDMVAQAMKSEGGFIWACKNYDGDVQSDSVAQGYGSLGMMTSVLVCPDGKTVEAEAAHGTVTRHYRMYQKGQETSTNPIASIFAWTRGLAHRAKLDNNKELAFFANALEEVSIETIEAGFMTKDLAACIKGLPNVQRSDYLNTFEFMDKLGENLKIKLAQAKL
Pf Dd2 inh – blocks growth of Plasmodium falciparum Dd2 parasites; P. falciparum Dd2 growth, SYBR Green, 72 h; active compounds read low; activity change, % at 10 µM; 94,000 tested, 2.3% active; AID 1159554; in the data active means activity change below about -80%; inconclusive means no clear call, values can overlap the other calls
T cruzi growth-2 – blocks T. cruzi growth in NIH3T3 host cells; shares compounds with T cruzi growth-1; AID 651739; 5,600 tested, 72% active; T. cruzi beta-gal in NIH3T3, GalScreen luminescence, 90 h; inhibition, % at 8.35 µM;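 active means mean replicate inhibition above about 95% and at least 55% of replicates individually reaching it, limit read from the data; inconclusive means only one of the two criteria is met; inactive means neither criterion is met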
T cruzi growth-3 – blocks T. cruzi growth in NIH3T3 host cells; shares compounds with T cruzi growth-1; T. cruzi beta-gal in NIH3T3, GalScreen luminescence, 90 h; inhibition, % at 2.09 µM; 5,600 tested, 21% active; AID 651740;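 active means mean inhibition above about 95%, with at least 55% of replicates also reaching it, limit read from the data; inconclusive means meets just one of the two conditions; inactive means meets neither condition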
NIH3T3 tox – cytotoxicity in mouse NIH/3T3 fibroblasts | shares compounds with T cruzi growth-1 | NIH/3T3 viability, CellTiter-Glo ATP luminescence, 90 h | cytotoxicity (signal decrease), % at 8.35 µM | 5,600 tested, 14% active | AID 651742;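 active means mean signal decrease across replicates above about 35% based on untreated-well scatter, with enough replicates individually passing, limit read from the data; inconclusive means no rule stated though some were filed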
3T3 cytotox 2 – cytotoxicity in mouse NIH/3T3 fibroblasts. inhibition, % at 24.9 µM. AID 651744. shares compounds with T cruzi growth-1. NIH/3T3 viability, CellTiter-Glo ATP luminescence, 90 h. 5,600 tested, 56% active;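 active means mean loss of cell viability signal at or above a set limit, and enough replicates individually reaching it; inconclusive means meets only the mean limit or only the replicate share; inactive means meets neither condition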
Large screens that a line does not name were inactive (follow-up assays come after a bar, where shown).

COc1ccc2cc1/C=C\NC(=O)C(Cc1ccccc1)NC(=O)C1C(CCN1C(=O)C(NC(=O)C(C)N(C)C)C(C)C)O2 (stereo unspecified)	none (no result: GASC1 inh, T cruzi growth-1, Pf Dd2 inh)
Cc1ccccc1-c1ccc([C@@H]2[C@H](CO)N3CCCCN(C(=O)Nc4ccc(F)cc4)C[C@@H]23)cc1	T cruzi growth-1 103 (no result: IDH1 mut inh) | T cruzi growth-2 inactive | T cruzi growth-3 107 | NIH3T3 tox 117 | 3T3 cytotox 2 103
CC(Sc1nc(N)cc(=O)[nH]1)C(=O)Nc1ccc(Cl)cc1 (stereo unspecified)	none (no result: GASC1 inh, T cruzi growth-1, Pf Dd2 inh)
C[C@H]1CCCCO[C@@H](CN(C)S(=O)(=O)c2ccc(F)cc2)[C@@H](C)CN([C@@H](C)CO)C(=O)c2cc(NS(=O)(=O)c3ccc(F)cc3)ccc2O1	T cruzi growth-1 119 | T cruzi growth-2 105 | T cruzi growth-3 inactive | NIH3T3 tox inactive | 3T3 cytotox 2 inactive
N#C[C@@H]1[C@H](c2ccc(-c3cccc(F)c3)cc2)[C@@H](CO)N1S(=O)(=O)c1cccc(F)c1	T cruzi growth-1 102 (no result: IDH1 mut inh) | T cruzi growth-2 105 | T cruzi growth-3 103 | NIH3T3 tox inactive | 3T3 cytotox 2 105
O=C(NO)c1cccc(C(=O)N/N=C/c2cccc(O)c2)c1	none (no result: GASC1 inh, T cruzi growth-1, Pf Dd2 inh)
C[C@H](CO)N1C[C@H](C)[C@H](CN(C)Cc2ccc(C(=O)Nc3ccccc3N)cc2)Oc2c(NC(=O)c3ccncc3)cccc2C1=O	T cruzi growth-1 inconclusive | T cruzi growth-2 104.7 | T cruzi growth-3 inactive | NIH3T3 tox inactive | 3T3 cytotox 2 inconclusive
CCCC#Cc1ccc2c(c1)O[C@H](CN(C)C(=O)Nc1ccc(OC)cc1)[C@H](C)CN([C@@H](C)CO)S2(=O)=O	none (no result: IDH1 mut inh)
CC(C)NC(=O)N(C)C[C@H]1OCCCC[C@H](C)Oc2ccc(NC(=O)c3ccncc3)cc2C(=O)N([C@@H](C)CO)C[C@H]1C	none
CN(C)CC(=O)Nc1ccc2c(c1)[C@H]1C[C@@H](CC(=O)N3CCc4ccccc4C3)O[C@H](CO)[C@H]1O2	T cruzi growth-1 105 | T cruzi growth-2 inactive | T cruzi growth-3 inactive | NIH3T3 tox inactive | 3T3 cytotox 2 inactive
N#Cc1ccc(-c2cccs2)nc1SCC(=O)Nc1sc2c(c1C#N)CCCC2	none (no result: GASC1 inh, T cruzi growth-1, Pf Dd2 inh)
Cc1cc(C)nc(N(C#N)CC(=O)N2c3ccccc3CCc3ccccc32)n1	none (no result: GASC1 inh, T cruzi growth-1, Pf Dd2 inh)
C[C@H]1CN([C@@H](C)CO)C(=O)c2cc(NS(=O)(=O)c3ccc(Cl)cc3)ccc2O[C@@H]1CN(C)Cc1ccc(-c2ccccc2)cc1	T cruzi growth-1 111.3 | T cruzi growth-2 102.8 | T cruzi growth-3 inactive | NIH3T3 tox inactive | 3T3 cytotox 2 103.9
COc1ccc(Cl)cc1N(CC(=O)Nc1ccc(F)c(F)c1)S(C)(=O)=O	none (no result: GASC1 inh, T cruzi growth-1, Pf Dd2 inh)
COc1ccc2[nH]c(=O)c(CN(C)C(=O)c3cccc(Cl)c3)cc2c1	none (no result: GASC1 inh, T cruzi growth-1, Pf Dd2 inh)
Cc1noc(C)c1S(=O)(=O)N(C)C[C@H]1OCCCC[C@@H](C)Oc2ccc(NS(=O)(=O)c3ccc(Cl)cc3)cc2C(=O)N([C@@H](C)CO)C[C@@H]1C	T cruzi growth-1 100 (no result: IDH1 mut inh) | T cruzi growth-2 107 | T cruzi growth-3 inactive | NIH3T3 tox inactive | 3T3 cytotox 2 inactive
C[C@@H]1CN([C@@H](C)CO)C(=O)c2cc(NS(=O)(=O)c3ccc(Cl)cc3)ccc2O[C@@H]1CN(C)Cc1ccc(-c2ccccc2)cc1	T cruzi growth-1 inconclusive | T cruzi growth-2 inconclusive | T cruzi growth-3 inactive | NIH3T3 tox 82.1 | 3T3 cytotox 2 103.5
C[C@H](CO)N1C[C@H](C)[C@H](CN(C)C(=O)Nc2ccc(F)cc2)Oc2cc(/C=C/c3ccccc3)ccc2S1(=O)=O	T cruzi growth-1 122.4 (no result: GASC1 inh) | T cruzi growth-2 99.1 | T cruzi growth-3 105.1 | NIH3T3 tox inactive | 3T3 cytotox 2 36.5
CC(C)CC#Cc1ccc2c(c1)O[C@@H](CN(C)C(=O)c1ccccc1F)[C@@H](C)CN([C@@H](C)CO)S2(=O)=O	T cruzi growth-1 inconclusive | T cruzi growth-2 95.7 | T cruzi growth-3 inactive | NIH3T3 tox inactive | 3T3 cytotox 2 106.3
Cc1ccc(S(=O)(=O)N(C)C[C@@H]2OCCCC[C@H](C)Oc3ccc(NC(=O)NC4CCCCC4)cc3C(=O)N([C@H](C)CO)C[C@@H]2C)cc1	T cruzi growth-1 98.8 (no result: IDH1 mut inh) | T cruzi growth-2 107.1 | T cruzi growth-3 inactive | NIH3T3 tox inactive | 3T3 cytotox 2 inactive
C[C@@H]1CCCCO[C@H](CN(C)Cc2ccccc2)[C@@H](C)CN([C@H](C)CO)C(=O)c2cc(NC(=O)Nc3ccc(F)cc3)ccc2O1	none
CCn1c(SCC(=O)Nc2cc(Cl)cc(Cl)c2)nnc1-c1ccc(C)cc1	none (no result: GASC1 inh, T cruzi growth-1, Pf Dd2 inh)
COc1ccccc1S(=O)(=O)N(C)C[C@H]1Oc2cc(C#CCC3CCCC3)ccc2S(=O)(=O)N([C@H](C)CO)C[C@H]1C	GASC1 inh 26.0, T cruzi growth-1 127.3 (no result: IDH1 mut inh) | T cruzi growth-2 inactive | T cruzi growth-3 110.3 | NIH3T3 tox inactive | 3T3 cytotox 2 inactive
Cn1c(=O)c2c(nc(NCc3cccnc3)n2Cc2cccc(Br)c2)n(C)c1=O	none (no result: GASC1 inh, T cruzi growth-1, Pf Dd2 inh)
O=C(CN1CCOCC1)N1CCCCN2[C@H](CO)[C@H](c3ccc(C#Cc4ccccc4)cc3)[C@H]2C1	T cruzi growth-1 98 (no result: IDH1 mut inh) | T cruzi growth-2 96 | T cruzi growth-3 inactive | NIH3T3 tox inactive | 3T3 cytotox 2 67
CC(C)C#Cc1ccc([C@@H]2[C@@H](CO)N3CCCCN(CC4CC4)C[C@@H]23)cc1	T cruzi growth-1 inconclusive (no result: IDH1 mut inh) | T cruzi growth-2 95.0 | T cruzi growth-3 inactive | NIH3T3 tox inconclusive | 3T3 cytotox 2 105.8
COc1ccc(-c2ccc([C@H]3[C@@H](C#N)N(C(=O)c4cccc(F)c4)[C@H]3CO)cc2)cc1	none (no result: IDH1 mut inh)
COC(=O)C1=CC(C(=O)c2ccccc2)=NN(c2ccccc2)C1C(=O)OC (stereo unspecified)	none (no result: GASC1 inh, T cruzi growth-1, Pf Dd2 inh)
Cc1ccc(N(C(C)C(=O)Nc2ccccc2F)S(C)(=O)=O)cc1 (stereo unspecified)	none (no result: GASC1 inh, T cruzi growth-1, Pf Dd2 inh)
C[C@@H]1CCCCO[C@@H](CN(C)C(=O)C2CCCCC2)[C@@H](C)CN([C@@H](C)CO)C(=O)c2cc(NC(=O)Nc3ccc(C(F)(F)F)cc3)ccc2O1	T cruzi growth-1 120.2, Pf Dd2 inh inconclusive (no result: IDH1 mut inh) | T cruzi growth-2 95.9 | T cruzi growth-3 116.9 | NIH3T3 tox 38.1 | 3T3 cytotox 2 64.1
Cc1noc(C)c1S(=O)(=O)N(C)C[C@H]1OCCCC[C@@H](C)Oc2ccc(NS(=O)(=O)c3ccc(Cl)cc3)cc2C(=O)N([C@@H](C)CO)C[C@H]1C	T cruzi growth-1 108 (no result: IDH1 mut inh) | T cruzi growth-2 102 | T cruzi growth-3 100 | NIH3T3 tox inactive | 3T3 cytotox 2 26
O=C(Nc1ccc2c(c1)[C@@H]1C[C@H](CC(=O)N3CCc4ccccc4C3)O[C@@H](CO)[C@@H]1O2)Nc1ccccc1F	none (no result: T cruzi growth-1)
